Data taken from ChEMBL document CHEMBL3286372, “Design, synthesis and structure-activity relationship of novel semi-synthetic flavonoids as antiproliferative agents” (2014).

What was measured:
CAKI-1 = test: Growth inhibition of human CAKI-1 cells at 10 uM after 48 hrs by sulforhodamine B assay relative to control; assay type: functional; conditions: CAKI-1, 48 h, read-out: GI
Method in brief: (§1)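 NCI-60 primary screen at a single dose of 10 µM with 48 h continuous exposure. Growth or viability read by sulforhodamine B protein staining and expressed as percent growth inhibition versus untreated cells.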

ACHN = test: Growth inhibition of human ACHN cells at 10 uM after 48 hrs by sulforhodamine B assay relative to control; assay type: functional; conditions: read-out: GI; method in brief: as §1
MDA-MB-468 = test: Growth inhibition of human MDA-MB-468 cells at 10 uM after 48 hrs by sulforhodamine B assay relative to control; assay type: functional; conditions: MDA-MB-468, 48 h, read-out: GI
Method in brief: (§2)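 NCI-60 primary screen at a single 10 µM dose. Continuous 48 h exposure, with growth or viability estimated by sulforhodamine B protein staining. Reported as percent growth inhibition of treated cells relative to untreated growth.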

HL-60(TB) = test: Growth inhibition of human HL-60(TB) cells at 10 uM after 48 hrs by sulforhodamine B assay relative to control; assay type: functional; conditions: HL-60, 48 h, read-out: GI
Method in brief: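 Single-dose primary screen at 10 µM across the NCI 60 panel, 48 h continuous exposure. Growth estimated by sulforhodamine B protein staining and reported as percentage growth inhibition relative to untreated control.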

[1] = Growth inhibition of human OVCAR3 cells at 10 uM after 48 hrs by sulforhodamine B assay relative to control; assay type: functional; conditions: OVCAR-3, 48 h, read-out: GI; method in brief: as §2
PC-3 = test: Growth inhibition of human PC3 cells at 10 uM after 48 hrs by sulforhodamine B assay relative to control; assay type: functional; conditions: PC-3, 48 h, read-out: GI; method in brief: as §2
RPMI-8226 = test: Growth inhibition of human RPMI8226 cells at 10 uM after 48 hrs by sulforhodamine B assay relative to control; assay type: functional; conditions: RPMI-8226, 48 h, read-out: GI; method in brief: as §2
CCRF-CEM = test: Growth inhibition of human CCRF-CEM cells at 10 uM after 48 hrs by sulforhodamine B assay relative to control; assay type: functional; conditions: read-out: GI; method in brief: as §1
[2] = Growth inhibition of human […] cells after 48 hrs by coulter counting analysis; assay type: functional
Method in brief: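 NCI five-dose screen at 0.01-100 µM, diluted from DMSO stocks in buffered saline (final DMSO <1%). Cells at 6×10^4 cells/ml in RPMI 1640 with 10% FBS, in duplicate wells, at 37 °C under 5% CO2 for 48 h. Cells diluted tenfold in saline and Coulter-counted. GI50, TGI and LC50 taken from log concentration-growth inhibition curves.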

[3] = Growth inhibition of human PC549 cells after 48 hrs by coulter counting analysis; assay type: functional
Method in brief: (§3)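 Five-dose NCI-60 follow-up, 0.01–100 µM, made from DMSO stock in buffered saline (final DMSO <1%), in duplicate wells. Cells in RPMI 1640 with 10% FBS at 6×10^4 cells/ml, 37 °C, 5% CO2, 48 h. Cells diluted tenfold in saline, Coulter-counted and corrected for dilution. GI50, TGI and LC50 taken from log concentration–percent growth curves.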

KM12 = test: Growth inhibition of human KM12 cells at 10 uM after 48 hrs by sulforhodamine B assay relative to control; assay type: functional; conditions: KM12, 48 h, read-out: GI; method in brief: as §1
HCT-116 = test: Growth inhibition of human HCT116 cells at 10 uM after 48 hrs by sulforhodamine B assay relative to control; assay type: functional; conditions: HCT-116, 48 h, read-out: GI; method in brief: as §1
SR [4] = test: Growth inhibition of human SR cells at 10 uM after 48 hrs by sulforhodamine B assay relative to control; assay type: functional; conditions: read-out: GI; method in brief: as §2
MDA-MB-435 = test: Growth inhibition of human MDA-MB-435 cells at 10 uM after 48 hrs by sulforhodamine B assay relative to control; assay type: functional; conditions: MDA-MB-435, 48 h, read-out: GI; method in brief: as §1
SR [5] = test: Growth inhibition of human SR cells after 48 hrs by coulter counting analysis; assay type: functional; method in brief: as §3
NCI-H23 = test: Growth inhibition of human NCI-H23 cells at 10 uM after 48 hrs by sulforhodamine B assay relative to control; assay type: functional; conditions: NCI-H23, 48 h, read-out: GI; method in brief: as §2
[6] = Growth inhibition of human LOXIMVI cells at 10 uM after 48 hrs by sulforhodamine B assay relative to control; assay type: functional; conditions: LOX IMVI, read-out: GI; method in brief: as §1
K562 = test: Growth inhibition of human K562 cells at 10 uM after 48 hrs by sulforhodamine B assay relative to control; assay type: functional; conditions: K562, 48 h, read-out: GI; method in brief: as §1
Mus musculus = test: Increase in GSK-3beta level in tumor of BALB mouse allografted with mouse EAC cells at 3 mg/kg, ip for 5 days by competitive ELISA relative to control; assay type: functional, Ehrlich; conditions: route intraperitoneal
Method in brief: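 Female BALB mice bearing subcutaneous EAC tumours (2×10^5 cells in left hind leg, grown 2 wk). Dosed i.p. daily for 5 days; controls received saline. Excised tumours washed in cold saline and homogenised at 10% in PBS. GSK-3β measured by competitive ELISA, samples in duplicate. Change versus untreated controls, mean ± SEM, n = 6.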

U-251 = test: Growth inhibition of human U251 cells at 10 uM after 48 hrs by sulforhodamine B assay relative to control; assay type: functional; conditions: U-251, 48 h, read-out: GI
Method in brief: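 NCI-60 primary single-dose screen at 10 µM with continuous 48 h exposure. Cell viability/growth read by sulforhodamine B protein staining. Reported as percent growth inhibition relative to untreated cells.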

786-0 = test: Growth inhibition of human 786-0 cells at 10 uM after 48 hrs by sulforhodamine B assay relative to control; assay type: functional; conditions: 786-0, 48 h, read-out: GI; method in brief: as §1
Ehrlich = test: Antitumor activity against mouse EAC cells allografted in BALB mouse assessed as tumor growth inhibition at 6 mg/kg, ip for 5 days relative to control; assay type: functional; conditions: 120 h, route intraperitoneal, read-out: TGI
Method in brief: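 Female BALB mice; Ehrlich ascites carcinoma cells, 2×10^5 cells/mouse in 0.2 ml saline, injected s.c. into the left hind leg and grown 2 wk. Daily i.p. saline (control), 3 or 6 mg/kg for 5 days. Caliper size V = 0.4×a(b)^2, taken just before the first dose and 24 h after the last. Mean ± SEM, n = 6; ANOVA with Tukey-Kramer.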

M14 = test: Growth inhibition of human M14 cells at 10 uM after 48 hrs by sulforhodamine B assay relative to control; assay type: functional; conditions: M14, 48 h, read-out: GI; method in brief: as §1
[7] = Growth inhibition of human HCT15 cells at 10 uM after 48 hrs by sulforhodamine B assay relative to control; assay type: functional; conditions: HCT-15, 48 h, read-out: GI; method in brief: as §1
HT-29 = test: Growth inhibition of human HT-29 cells at 10 uM after 48 hrs by sulforhodamine B assay relative to control; assay type: functional; conditions: HT-29, 48 h, read-out: GI; method in brief: as §1

In the case of `COc1c2occc2c(OC)c2c(=O)c(CN3CCOCC3)c(/C=C/c3ccc(Cl)cc3)oc12`, the inhibition of growth at 10 µM (CAKI-1) is reported as 61%, the inhibition of growth at 10 µM (ACHN) is reported as 66% and the inhibition of growth at 10 µM (MDA-MB-468) is reported as 86%. For the same compound, the inhibition of growth at 10 µM (HL-60(TB)) was 60%, the inhibition of growth at 10 µM [1] was 68% and the inhibition of growth at 10 µM (PC-3) was 72%. For the same compound, the inhibition of growth at 10 µM (RPMI-8226) was 60% and the inhibition of growth at 10 µM (CCRF-CEM) was 81%.
Work on `COc1c(C(=O)/C=C/c2ccc(Cl)cc2)c(O)c(Br)c2occc12` yielded a GI50 [2] of 3120 nM and a GI50 [3] of 2540 nM.
`COc1ccccc1/C=C/C(=O)c1c(O)cc2occc2c1OC` gave an inhibition of growth at 10 µM (KM12) of 63%, an inhibition of growth at 10 µM (MDA-MB-468) of 84% and an inhibition of growth at 10 µM (HCT-116) of 66%. For the same compound, the inhibition of growth at 10 µM (RPMI-8226) was 86%, the inhibition of growth at 10 µM (CCRF-CEM) was 63% and the inhibition of growth at 10 µM (SR [4]) was 62%. The inhibition of growth at 10 µM (MDA-MB-435) was 74%.
With `COc1c(C(=O)/C=C/c2ccccc2)c(O)cc2occc12` the inhibition of growth at 10 µM (KM12) was 64%, the inhibition of growth at 10 µM (HCT-116) was 68% and the inhibition of growth at 10 µM (RPMI-8226) was 86%. The inhibition of growth at 10 µM (CCRF-CEM) was 65%, the GI50 (SR [5]) was 3270 nM and the inhibition of growth at 10 µM (SR [4]) was 72%. It also gave an inhibition of growth at 10 µM (MDA-MB-435) of 68%.
Work on `C=CCc1c2c(c(OC)c3ccoc13)C(=O)/C(=C/c1ccccc1OC)O2` yielded an inhibition of growth at 10 µM (CAKI-1) of 62%, an inhibition of growth at 10 µM (NCI-H23) of 80% and an inhibition of growth at 10 µM [6] of 62%. For the same compound, the inhibition of growth at 10 µM (HCT-116) was 79%, the inhibition of growth at 10 µM (RPMI-8226) was 71% and the inhibition of growth at 10 µM (CCRF-CEM) was 63%. The GI50 (SR [5]) was 3160 nM.
Work on `C=CCc1c(O)c(C(=O)/C=C/c2ccc(Cl)cc2)c(OC)c2ccoc12` yielded a GI50 (SR [5]) of 2770 nM.
In the case of `C=CCc1c(O)c(C(=O)/C=C/c2ccccc2)c(OC)c2ccoc12`, the GI50 (SR [5]) is reported as 2150 nM.
Work on `COc1c2occc2c(OC)c2c(=O)c(CN3CCOCC3)c(/C=C/c3ccc(N(C)C)cc3)oc12` yielded an inhibition of growth at 10 µM (K562) of 84%, an inhibition of growth at 10 µM (KM12) of 73% and an Activity (Mus musculus) of 101.5%. It also gave an inhibition of growth at 10 µM (ACHN) of 89%, an inhibition of growth at 10 µM (U-251) of 69% and an inhibition of growth at 10 µM (MDA-MB-468) of 70%. The inhibition of growth at 10 µM (NCI-H23) was 80%, the inhibition of growth at 10 µM (HL-60(TB)) was 64% and the inhibition of growth at 10 µM [1] was 88%. For the same compound, the inhibition of growth at 10 µM (786-0) was 95%, the inhibition of growth at 10 µM (PC-3) was 87% and the inhibition in vivo at 6 mg/kg (Ehrlich) was 57.1%. The inhibition of growth at 10 µM (M14) was 63%, the GI50 [2] was 1680 nM and the inhibition of growth at 10 µM [6] was 65%. The inhibition of growth at 10 µM [7] was 67%, the inhibition of growth at 10 µM (HCT-116) was 82% and the inhibition of growth at 10 µM (RPMI-8226) was 80%. It also gave an inhibition of growth at 10 µM (HT-29) of 82%, a GI50 [3] of 2870 nM and an inhibition of growth at 10 µM (CCRF-CEM) of 95%.
